# Screening results: PubChem, Broad Institute
# RAD52 inh – inhibitors of human RAD52 DNA annealing | P43351 | recombinant RAD52 DNA annealing, FRET fluorescence | inhibition, % at 18.7 µM | actives 0.46% (n = 360,000) | AID 651710;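 active = every replicate showing at least 50% inhibition; inconclusive = mean inhibition at least 50% but not in every replicate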
# RAD54 branch – RAD54 (human) branch migration inhibition | RAD54 Holliday junction branch migration, FAM/BHQ fluorescence | actives 0.14% (n = 360,000) | AID 602329 | Q92698 | inhibition, % at 10.4 µM;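 active = mean normalized replicate activity at least 40 and at least half of replicates scoring 40 or more; inconclusive = only one of the two criteria met; inactive = mean below 40 and under half of replicates reaching 40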;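 also: 0% = median of neutral control wells and 100% = median of positive control wells; inhibitors cause a drop in the FAM fluorescence signal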
# Target sequence (Q92698 whole entry, looked up): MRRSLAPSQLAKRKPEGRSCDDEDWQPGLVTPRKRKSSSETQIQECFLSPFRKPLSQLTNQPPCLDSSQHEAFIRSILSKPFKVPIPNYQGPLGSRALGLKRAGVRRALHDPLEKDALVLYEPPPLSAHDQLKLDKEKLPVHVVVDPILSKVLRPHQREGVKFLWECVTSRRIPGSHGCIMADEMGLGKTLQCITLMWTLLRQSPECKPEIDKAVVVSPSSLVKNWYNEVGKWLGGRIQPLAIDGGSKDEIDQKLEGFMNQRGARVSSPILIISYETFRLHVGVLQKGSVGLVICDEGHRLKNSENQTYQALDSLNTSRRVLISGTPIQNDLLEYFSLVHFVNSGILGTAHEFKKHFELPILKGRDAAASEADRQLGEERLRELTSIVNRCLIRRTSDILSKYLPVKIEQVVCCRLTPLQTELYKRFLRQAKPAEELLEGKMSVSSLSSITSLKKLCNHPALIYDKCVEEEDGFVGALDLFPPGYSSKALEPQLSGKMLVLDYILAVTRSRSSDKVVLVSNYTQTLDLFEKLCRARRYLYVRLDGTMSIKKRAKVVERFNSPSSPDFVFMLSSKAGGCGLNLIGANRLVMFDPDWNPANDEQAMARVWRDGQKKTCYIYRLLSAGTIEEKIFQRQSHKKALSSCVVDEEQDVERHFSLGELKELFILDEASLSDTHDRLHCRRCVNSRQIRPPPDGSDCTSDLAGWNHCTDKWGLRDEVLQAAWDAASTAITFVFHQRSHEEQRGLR
# PAX8 reporter – PAX8 transcriptional activity inhibition. RMG-I TPO-luciferase reporter, SteadyGlo, 24 h. inhibition, % at 12.6 µM. actives 1.2% (n = 360,000);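 active = mean replicate inhibition at least 60% with every replicate also reaching 60%; inconclusive = only one of the two criteria is met; inactive = mean below 60% and not all replicates reaching 60%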;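 also: luciferase light reporting Pax8 driven TPO promoter activity; plate controls were median of neutral control wells for no effect and mitoxantrone controls for full effect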
# FN deposit inh – fibronectin deposition inhibition. AH1F fibroblasts, Alexa488-fibronectin deposition fluorescence, overnight. inhibition, % at 12.6 µM. actives 0.086% (n = 350,000);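 active = mean inhibition across replicates of 30% or more, regardless of how many single replicates reach that level; inconclusive = mean under 30% yet at least half of replicates reach 30%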;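 also: positive control wells lacked labelled fibronectin entirely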
#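 Assay system: AH1F fibroblasts / Quantity: 10000 cells per well / Medium: DMEM plus 2% serum, read in PBS / Reagent: labelled fibronectin 24 nM / Dosing: single dose, pinned / Times: 1 h cell attachment, overnight exposure to compound and label / Signal: fluorescence, ex 485 nm, em 525 nm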
# * hit, by the source's call; ? = inconclusive; · = no result given. Compounds with a hit are over-represented: about 1.3% of the library has one in this group of screens.
SMILES,RAD52 inh,RAD54 branch,PAX8 reporter,FN deposit inh
O=C1CN(S(=O)(=O)Cc2ccccc2)C[C@@H]2[C@H](c3ccc(C#Cc4ccc(F)cc4)cc3)[C@H](CO)N12,-10,·,80*,10
C=CC(=O)N1C/C(=C/c2ccccc2)C(=O)/C(=C\c2ccccc2)C1,-18,·,80*,40*
CC(C)CC#Cc1ccc2c(c1)O[C@H](CN(C)Cc1ccccc1)[C@@H](C)CN([C@@H](C)CO)S2(=O)=O,·,·,·,0
C[C@@H]1CN([C@H](C)CO)C(=O)c2cc(NS(=O)(=O)c3ccccc3)ccc2O[C@@H](C)CCCCO[C@H]1CN(C)Cc1ccc(Cl)c(Cl)c1,-9,-1,94*,·
CCOc1ccc(NC(=O)N2CCC(C(=O)c3ccc(F)cc3)CC2)cc1,·,3,·,6
COC/C=C/C1=CC2=CC(=O)C(C)(OC(=O)c3cnc4ccccc4n3)C(=O)C2=CN1Cc1ccc(OC)cc1 (centres undefined),-19,8,-7,-1
O=C(NCc1ccc2c(c1)OCO2)c1nc(S(=O)(=O)Cc2ccccc2)ncc1Cl,-8,-5,22,3
Cc1ccc(Cl)cc1-n1c(SCC(=O)NCCC2=CCCCC2)nc2n[nH]c(C)c2c1=N,-7,·,21,7
CC(=O)c1ccccc1-c1csc2ncnc(Sc3nnnn3C)c12,-18,3,86*,11
CCN(CC)c1ccc(/C=N/NC(=S)NCc2ccc(OC)cc2)cc1,·,·,-20,-9
CCC1CCCCN1S(=O)(=O)c1ccc(NC(=O)c2nc(S(C)(=O)=O)ncc2Cl)cc1 (centres undefined),-23,-4,104*,39*
CS(=O)(=O)c1ccc(C(=O)OCC(=O)N2CCOCC2)cc1[N+](=O)[O-],-4,13,-1,-13
C[C@H]1CN([C@@H](C)CO)C(=O)Cc2cc(NC(=O)Nc3cccc4ccccc34)ccc2O[C@@H]1CN(C)Cc1ccc(Oc2ccccc2)cc1,2,8,25,·
CCOC(=O)N1CCN(C(=O)CCS(=O)(=O)c2ccc3c(c2)CC(C)N3C(=O)CC)CC1 (centres undefined),-8,-3,-1,-4
O=C1CCC([N+](=O)[O-])C(c2ccc(F)c(Br)c2)N1 (centres undefined),-5,-15,-6,-8
C[C@@H]1CN([C@H](C)CO)C(=O)c2cc(NC(=O)Nc3ccccc3)ccc2O[C@@H](C)CCCCO[C@@H]1CN(C)CC1CCCCC1,-6,11,97*,1
C[C@H]1CCCCO[C@H](CN(C)Cc2ccc3c(c2)OCO3)[C@@H](C)CN([C@@H](C)CO)C(=O)c2cc(NC(=O)Nc3ccc(C(F)(F)F)cc3)ccc2O1,32,2,67*,-2
O=C(C[C@H]1C=C[C@H](NC(=O)C2CC2)[C@H](CO)O1)NCc1ccncc1,-16,3,-6,-22
COc1ccc(CNC(=O)C(=O)NC2CCC(C)CC2)cc1 (centres undefined),-9,11,0,-5
Cc1cc(NC(=O)c2ccc(NC(=O)C3CC3)cc2)no1,-17,·,-19,-3
COC(=O)C[C@@H]1CC[C@H]2[C@H](COc3ccc(NC(=O)c4ccc(OC)cc4)cc3C(=O)N2C)O1,7,3,-17,8
O=C(NCCS(=O)(=O)N1CCN(c2ccccc2)CC1)C1CC(=O)N(c2ccc(F)cc2)C1 (centres undefined),-13,10,7,-7
O=[N+]([O-])c1ccc(N=Nc2c(Cl)cc(O)cc2Cl)cc1,5,-10,98*,14
O=C(NCCO)c1cc2c(s1)CCC2,·,-1,·,·
OCCSc1nc(-c2ccccc2)nc2ccc(F)cc12,-6,·,11,-7
SMILES,RAD52 inh,RAD54 branch,PAX8 reporter,FN deposit inh
Cc1cccc(S(=O)(=O)N2CC[C@@H]3[C@H](CO)Nc4ccc(C5=CCCCC5)cc4[C@@H]32)c1,-2,7,83*,3
COc1cc(CN2CC3(CN(C)C3)c3c([nH]c4cc(OC)ccc34)[C@@H]2CO)cc(OC)c1,54*,·,·,·
COc1cc2c(c(OC)c1OC)-c1ccc(NC(=O)c3ccccc3)c(=O)cc1[C@@H](NC(C)=O)CC2,-3,·,60,-1
C[C@@H]1CCCCO[C@@H](CN(C)Cc2ccc(Cl)c(Cl)c2)[C@@H](C)CN([C@@H](C)CO)C(=O)c2cc(NS(=O)(=O)c3ccc(Cl)cc3)ccc2O1,-40,·,29,5
C=C(CN(C)C)C(=O)c1ccc(C)cc1C,-6,·,85*,-3
CCN1CCCC1CNC(=O)c1cc2c(-c3ccc(Cl)cc3)nn(C)c2s1 (centres undefined),·,51*,·,·
COc1ccc2c3c(n(C)c2c1)[C@H](CO)NCC31CCN(Cc2ccncc2)CC1,-7,·,·,-3
Cc1ccccc1S(=O)(=O)N1C[C@H](O)COC[C@@H]2O[C@@H](CC(=O)NCCc3ccccc3)CC[C@H]21,58*,-16,16,-15
O=S(=O)(c1ccccc1F)N1CC[C@H]2[C@H](CO)Nc3ccc(C4=CCCCC4)cc3[C@H]21,-5,5,95*,-15
Cc1ccc(S(=O)(=O)Nc2ccc3c(c2)C(=O)N([C@@H](C)CO)C[C@@H](C)[C@@H](CN(C)S(=O)(=O)c2ccc(Cl)cc2)OCCCC[C@H](C)O3)cc1,·,0,46,2
C[C@@H]1CN([C@H](C)CO)C(=O)c2cc(NC(=O)Cc3ccccc3)ccc2O[C@@H](C)CCCCO[C@H]1CN(C)Cc1ccc(Cl)c(Cl)c1,-13,-10,97*,·
Cn1nnnc1Sc1ncnc2scc(-c3cccc(F)c3)c12,-6,-6,105*,5
FC(F)(F)c1nnc2c(Sc3ccccc3)nc3ccc(Cl)cc3n12,·,3,113*,8
NC(=O)N/N=C1\c2ccccc2-c2c(C(N)=O)cccc21,-6,-10,12,-3
Cc1ccc(S(=O)(=O)N(C)C[C@@H]2OCCCC[C@H](C)Oc3ccc(NS(=O)(=O)c4ccc(Cl)cc4)cc3C(=O)N([C@H](C)CO)C[C@H]2C)cc1,14,-11,81*,-1
CNC[C@@H](CC1CCCCC1)NC[C@H](CC(C)C)NCCc1cccc(C(F)(F)F)c1,13,28,113*,62*
CN(C)CC(=O)N1C[C@@H]2N[C@H](C1)C2c1ccc(/C=C/c2ccccc2)cc1 (some centres undefined),·,·,-92,-9
O=C(NCC(c1ccco1)N1CCN(c2ccccc2)CC1)c1cccs1 (centres undefined),-14,7,-12,11
COC(=O)[C@]12CCCCC=C1N(Cc1ccc(Cl)cc1Cl)C(=O)[C@H](CC(=O)N1CCN(C(=O)c3ccco3)CC1)C2,0,·,109*,-11
C[C@@H]1CN([C@H](C)CO)C(=O)c2cc(NC(=O)Nc3ccc(C(F)(F)F)cc3)ccc2O[C@@H](C)CCCCO[C@H]1CN(C)S(=O)(=O)c1cccs1,-6,6,71*,·
COc1cc(NC(=O)COC(=O)CNC(=O)C23CC4CC(CC(C4)C2)C3)cc(OC)c1,-15,6,4,0
C[C@H]1CN([C@@H](C)CO)S(=O)(=O)c2ccc(C#CCC3CCCC3)cc2O[C@H]1CN(C)C(=O)CN(C)C,41,15,64*,12
C[C@H]1CN([C@@H](C)CO)C(=O)c2cccc(NS(=O)(=O)c3ccc(Cl)cc3)c2O[C@@H]1CN(C)Cc1ccc(-c2ccccc2)cc1,9,-3,-21,-10
CCCNC(=O)CSCc1nc(-c2ccc(SC)cc2)oc1C,1,·,-3,-1
O=C(NCCCN1CCCCCC1)c1cc2c(=O)oc3ccccc3c2s1,41,26,-3,-8
